Source: ChEMBL document CHEMBL1938337, “Discovery of novel, potent, and selective inhibitors of 3-phosphoinositide-dependent kinase (PDK1)” (J Med Chem, 2011)
Values after ≈ are worked out from the molar mass of the structure shown.

What was measured:
[1] = biological target: Serine/threonine-protein kinase mTOR (Homo sapiens, UniProt P42345); assay: Inhibition of GST-tagged mTOR assessed as phosphorylation at Thr46 in GFP-4E-BP1 substrate by TR-FRET assay
Summary of the method: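 GST-tagged mTOR (aa 1360-2549) at 1 nM, with 0.4 μM GFP-4E-BP1 and 40 μM ATP. Buffer: 50 mM Hepes pH 7.4, 10 mM MgCl2, 1 mM EGTA, 0.01% Tween-20, at about 22 °C. A terbium anti-phospho-Thr46 antibody was added at the end, and the read-out was TR-FRET. Duplicate data fitted by nonlinear regression. Concentrations are final.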

[2] = biological target: T1, 3-phosphoinositide-dependent protein kinase 1 (Homo sapiens, UniProt O15530); assay: Inhibition of recombinant human His-tagged PDK1 catalytic domain using Ac-Sox-PKTFCGTPEYLAPEVRREPRILSEEEQEMFRDFDYIAD-NH2 as substrate by fluorescence-based spectrophotometry
T1 sequence (O15530 whole entry): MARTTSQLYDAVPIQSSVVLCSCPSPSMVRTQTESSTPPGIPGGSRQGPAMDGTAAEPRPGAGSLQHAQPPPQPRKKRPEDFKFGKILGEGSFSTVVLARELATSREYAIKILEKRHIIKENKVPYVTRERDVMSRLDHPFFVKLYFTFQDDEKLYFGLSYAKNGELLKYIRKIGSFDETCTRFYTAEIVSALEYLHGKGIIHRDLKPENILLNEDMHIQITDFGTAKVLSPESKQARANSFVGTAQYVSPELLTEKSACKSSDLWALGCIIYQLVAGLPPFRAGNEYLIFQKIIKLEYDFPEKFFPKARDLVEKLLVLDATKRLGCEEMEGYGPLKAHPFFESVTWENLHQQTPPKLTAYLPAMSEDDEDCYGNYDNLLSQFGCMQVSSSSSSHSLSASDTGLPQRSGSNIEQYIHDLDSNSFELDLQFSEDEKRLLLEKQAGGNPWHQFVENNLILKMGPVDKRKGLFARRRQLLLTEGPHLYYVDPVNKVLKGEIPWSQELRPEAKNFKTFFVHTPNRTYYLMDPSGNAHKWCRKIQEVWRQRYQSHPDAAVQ

[3] = biological target: Phosphatidylinositol 4,5-bisphosphate 3-kinase catalytic subunit alpha isoform (Mus musculus, UniProt P42337); assay: Inhibition of mouse PI3Kalpha after 30 mins by fluorescence polarization assay
Summary of the method: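 Mouse PI3Kα 0.5 nM with 30 μM PIP₂, 5 mM MgCl₂, 200 μM ATP, 30 min at room temperature (~22 °C); stopped with 10 mM EDTA. Then 3 min with detector mix of 480 nM GST-Grp1 PH domain and 12 nM TAMRA-PIP₃. Fluorescence polarization read in 50 mM Hepes pH 7.4, 150 mM NaCl, 5 mM DTT, 0.05% CHAPS. Duplicate points, nonlinear regression fit.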

[4] = Clearance in human liver microsomes; type: ADME, Microsome; details: read-out: CLH
[5] = Inhibition of recombinant GST-tagged P70S6K using 5FAM-KRSRTRTDSYSAGQ-COOH as substrate by fluorescence based assay
Summary of the method: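 GST-tagged P70S6K (a.a. 1-421) at 5 nM, 50 μM ATP, 5 μM 5FAM-peptide. Product separated from substrate by charge (electrophoretic mobility shift, −2500/−500 V). Duplicates, nonlinear regression fit.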

[6] = Passive permeability in canine kidney cells; type: ADME, cell-based, Canis lupus familiaris; details: dog; read-out: permeability
[7] = Solubility of the compound at pH 6.5; type: physicochemical; details: buffer
[8] = biological target: RAC-alpha serine/threonine-protein kinase (Homo sapiens, UniProt P31749); assay: Inhibition of His-tagged AKT1 using 5FAM-GRPRTSSFAEGCONH2 as substrate by fluorescence based assay
CYP3A4 (Homo sapiens) [9] = assay: Inhibition of CYP3A4 at 3 uM
CYP3A4 (Homo sapiens) [10] = assay: Inhibition of CYP3A4 at 3 uM; remark: listed apart in the source
CYP3A4 (Homo sapiens) [11] = assay: Inhibition of CYP3A4 at 3 uM; remark: listed apart in the source
CYP3A4 = CYP3A4 (Homo sapiens, UniProt P08684); assay: Inhibition of CYP3A4 at 3 uM; type: ADME
Sequence of CYP3A4 (P08684 whole entry): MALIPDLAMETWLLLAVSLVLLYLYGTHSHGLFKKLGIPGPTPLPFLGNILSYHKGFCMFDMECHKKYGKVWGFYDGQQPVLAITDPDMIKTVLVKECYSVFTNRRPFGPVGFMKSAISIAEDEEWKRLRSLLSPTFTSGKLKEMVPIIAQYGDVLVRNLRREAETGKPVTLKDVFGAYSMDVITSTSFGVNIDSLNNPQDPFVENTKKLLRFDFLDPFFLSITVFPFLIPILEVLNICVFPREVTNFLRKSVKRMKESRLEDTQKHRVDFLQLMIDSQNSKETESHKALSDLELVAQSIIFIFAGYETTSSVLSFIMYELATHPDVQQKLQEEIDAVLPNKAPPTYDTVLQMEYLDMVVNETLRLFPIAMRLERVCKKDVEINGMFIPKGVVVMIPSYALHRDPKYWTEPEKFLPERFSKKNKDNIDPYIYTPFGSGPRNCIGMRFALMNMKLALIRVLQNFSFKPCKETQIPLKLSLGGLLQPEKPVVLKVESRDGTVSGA

Sequence of RAC-alpha serine/threonine-protein kinase (P31749 whole entry): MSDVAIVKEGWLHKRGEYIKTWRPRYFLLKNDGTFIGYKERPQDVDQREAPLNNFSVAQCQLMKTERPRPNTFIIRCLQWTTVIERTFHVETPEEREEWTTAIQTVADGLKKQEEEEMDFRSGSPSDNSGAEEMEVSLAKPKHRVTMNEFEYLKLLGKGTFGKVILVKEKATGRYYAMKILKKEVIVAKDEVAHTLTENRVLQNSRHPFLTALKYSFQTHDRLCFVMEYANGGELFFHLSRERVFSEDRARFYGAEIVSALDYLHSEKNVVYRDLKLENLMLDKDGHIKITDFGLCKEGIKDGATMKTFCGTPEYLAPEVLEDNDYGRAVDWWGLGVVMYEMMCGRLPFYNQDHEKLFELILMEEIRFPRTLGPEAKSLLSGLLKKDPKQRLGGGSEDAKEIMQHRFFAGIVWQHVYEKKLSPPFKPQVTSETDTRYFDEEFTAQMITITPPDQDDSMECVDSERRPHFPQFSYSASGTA
Sequence of Phosphatidylinositol 4,5-bisphosphate 3-kinase catalytic subunit alpha isoform (P42337 whole entry, the tested form may be a part, canonical isoform): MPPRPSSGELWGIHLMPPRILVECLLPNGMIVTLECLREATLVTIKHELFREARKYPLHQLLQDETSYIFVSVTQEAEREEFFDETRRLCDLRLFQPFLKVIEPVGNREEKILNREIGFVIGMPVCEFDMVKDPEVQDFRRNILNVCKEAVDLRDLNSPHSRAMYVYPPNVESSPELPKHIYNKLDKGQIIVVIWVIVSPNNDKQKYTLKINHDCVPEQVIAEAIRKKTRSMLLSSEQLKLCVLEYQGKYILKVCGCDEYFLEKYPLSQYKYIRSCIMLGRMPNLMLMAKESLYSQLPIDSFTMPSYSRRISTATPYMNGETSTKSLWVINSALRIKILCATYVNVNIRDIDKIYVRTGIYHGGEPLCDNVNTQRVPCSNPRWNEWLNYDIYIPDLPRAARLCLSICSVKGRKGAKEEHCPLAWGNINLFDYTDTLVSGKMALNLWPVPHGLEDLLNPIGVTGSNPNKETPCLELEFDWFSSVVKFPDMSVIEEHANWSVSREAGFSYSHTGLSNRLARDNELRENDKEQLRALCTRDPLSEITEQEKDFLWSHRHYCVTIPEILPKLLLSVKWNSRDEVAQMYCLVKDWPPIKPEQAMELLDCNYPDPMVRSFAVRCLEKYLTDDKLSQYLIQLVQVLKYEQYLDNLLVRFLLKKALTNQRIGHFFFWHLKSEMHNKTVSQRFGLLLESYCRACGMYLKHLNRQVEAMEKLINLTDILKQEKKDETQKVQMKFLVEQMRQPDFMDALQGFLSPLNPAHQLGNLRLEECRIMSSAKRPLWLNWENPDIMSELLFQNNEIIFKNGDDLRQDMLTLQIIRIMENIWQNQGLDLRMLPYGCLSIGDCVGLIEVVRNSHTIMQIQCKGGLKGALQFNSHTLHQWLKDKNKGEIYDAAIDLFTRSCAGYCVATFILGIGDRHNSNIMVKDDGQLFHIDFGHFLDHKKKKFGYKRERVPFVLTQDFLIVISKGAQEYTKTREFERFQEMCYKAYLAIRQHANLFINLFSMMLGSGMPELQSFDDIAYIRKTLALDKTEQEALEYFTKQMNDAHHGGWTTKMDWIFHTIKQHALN

| Compound | Ki [1] [nM] | Ki [2] [nM] | Ki [3] [nM] | microsomal CLint [4] [µL/min/mg] | Ki [5] [nM] | Papp [6] [×10⁻⁶ cm/s] | solubility [7] [µM] | Ki [8] [nM] | inhibition at 3 µM (CYP3A4 (Homo sapiens) [9]) [%] | inhibition at 3 µM (CYP3A4 (Homo sapiens) [10]) [%] | inhibition at 3 µM (CYP3A4 (Homo sapiens) [11]) [%] | inhibition at 3 µM (CYP3A4) [%] |
| --- | --- | --- | --- | --- | --- | --- | --- | --- | --- | --- | --- | --- |
| CC(C)n1cc(C(=O)c2cncc(N[C@@H]3CCO[C@@H]3c3ccc(F)cc3)n2)c2c(N)ncnc21 | 3900 | 1.3 | 430 | 220 | 61 | 13 | 120 (≈ 55.4 µg/mL) | 230 | – | – | – | – |
| CC(C)n1cc(C(=O)c2cncc(N[C@@H]3CNC[C@@H]3c3ccc(F)cc3)n2)c2c(N)ncnc21 | 1100 | 2.5 | 370 | 59 | 11 | 2 | 480 (≈ 221 µg/mL) | 10 | 27 | 27 | 27 | 27 |
| CC(C)n1cc(C(=O)c2cncc(N(C)[C@@H]3CCC[C@@H]3c3ccc(F)cc3)n2)c2c(N)ncnc21 | – | 0.9 | 650 | – | – | – | – | – | – | – | – | – |
| CC(C)n1cc(C(=O)c2cncc(N[C@@H]3CCC[C@@H]3c3ccccc3)n2)c2c(N)ncnc21 | – | 2 | 130 | – | – | – | – | – | – | – | – | – |
| CC(C)n1cc(C(=O)c2cncc(N[C@@H]3CCC[C@@H]3c3ccc(F)cc3)n2)c2c(N)ncnc21 | 3900 | 0.6 | 320 | 160 | 230 | 6 | 6 (≈ 2.76 µg/mL) | 210 | – | – | – | – |
| CC(C)n1cc(C(=O)c2cncc(N[C@@H]3COC[C@@H]3c3ccc(F)cc3)n2)c2c(N)ncnc21 | 500 | – | 570 | 160 | 170 | 13 | 23 (≈ 10.6 µg/mL) | 260 | – | – | – | – |
| CNc1cncc(C(=O)c2cn(C(C)C)c3ncnc(N)c23)n1 | – | 100 | – | – | – | – | – | – | – | – | – | – |
| CC(C)n1cc(C(=O)c2cncc(NCCc3cccnc3)n2)c2c(N)ncnc21 | – | – | 250 | – | – | – | – | – | – | – | – | – |
| CC(C)n1cc(C(=O)c2cncc(N[C@@H]3CCN[C@@H]3c3ccc(F)cc3)n2)c2c(N)ncnc21 | 2100 | 1 | 150 | 92 | 120 | 5 | 520 (≈ 239 µg/mL) | 100 | – | – | – | – |
